Here are results for nine compounds from ChEMBL document CHEMBL1139179, “5-Alkynyl-2'-deoxyuridines: chromatography-free synthesis and cytotoxicity evaluation against human breast cancer cells” (Bioorg Med Chem, 2007).

The term IC50 denotes the concentration that inhibits the measured activity by half. Low values mean greater potency in that assay, high ones weaker potency in that assay.

Assay [1] has as its system MCF7. The assay can be described thus: Cytotoxicity against human MCF7 cells after 96 hrs. The following applies: MCF7, 96 h.
In the next assay the test system is MDA-MB-231. The assay can be described thus: Cytotoxicity against human MDA-MB-231 cells after 72 hrs. To be noted: MDA-MB-231, 72 h. The class given is functional, cell-based. In short, it runs like this:
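MDA-MB-231 cells (100 μL at 5000 cells/mL) grown 72 h at 37 °C, 5% CO2, then given graded concentrations (six replicates) for a further 72 h. Glutardialdehyde fixation, 0.02 M crystal violet staining, 70% ethanol elution, absorbance at 590 nm. A day-0 biomass plate was subtracted and the control taken as 100%. IC50 is 50% proliferation inhibition, mean of at least two independent runs.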

Assay [2] relates to MCF7. The assay can be described thus: Cytotoxicity against human MCF7 cells after 72 hrs. To be noted: MCF7, 72 h. The format is functional, cell-based.

As for `C#Cc1cn([C@H]2C[C@H](O)[C@@H](CO)O2)c(=O)[nH]c1=O`, the IC50 is 0.4 µM in the assay on MCF7 [1] and 4.4 µM in the assay on MDA-MB-231.

For the compound `C[Si](C)(C)C#Cc1cn([C@H]2C[C@H](O)[C@@H](CO)O2)c(=O)[nH]c1=O`, the values for the IC50 in the assay with MCF7 [1] and in the assay on MDA-MB-231 were 1.6 µM and 4.2 µM, respectively.

Consider `O=c1[nH]c(=O)n([C@H]2C[C@H](O)[C@@H](CO)O2)cc1C#CC1CC1`, for which the IC50 with MCF7 [1] and in the assay with MDA-MB-231 was over 50 µM each time.

As to `Cc1ccc(C#Cc2cn([C@H]3C[C@H](O)[C@@H](CO)O3)c(=O)[nH]c2=O)cc1`, the IC50 in the assay with MCF7 [2] is 0.9 µM; in the assay with MDA-MB-231, over 50 µM.

Regarding `CCCCCc1ccc(C#Cc2cn([C@H]3C[C@H](O)[C@@H](CO)O3)c(=O)[nH]c2=O)cc1`, the IC50 in the assay with MCF7 [1] came out at 37 µM; in the assay on MDA-MB-231, 29.2 µM.

In the case of `CCCC#Cc1cn([C@H]2C[C@H](O)[C@@H](CO)O2)c(=O)[nH]c1=O`, the IC50 in the assay with MCF7 [1] and in the assay with MDA-MB-231 was over 50 µM throughout.

As for `O=c1[nH]c(=O)n([C@H]2C[C@H](O)[C@@H](CO)O2)cc1C#CC1(O)CCCCC1`, the IC50 in the assay on MCF7 [1] and in the assay on MDA-MB-231 was over 50 µM each time.

In the case of `CC(C)(C)c1ccc(C#Cc2cn([C@H]3C[C@H](O)[C@@H](CO)O3)c(=O)[nH]c2=O)cc1`, the IC50 was 9.5 µM with MCF7 [1] and over 50 µM in the assay with MDA-MB-231.

As for `O=c1[nH]cc(F)c(=O)[nH]1` [FLUOROURACIL], the figures for the IC50 with MCF7 [2] and with MDA-MB-231 were 4.8 µM and 9.6 µM, respectively.
